Tests used:
[1] = Antitumor activity against ip dosed mouse EAC implanted in Swiss albino mouse assessed as inhibition of ascitic fluid administered daily for 7 days measured on 9th day relative to control; assay type: functional, Ehrlich
How it was run: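 Female Swiss albino mice (18-20 g, 6 per group) implanted ip with 2×10^6 EAC cells/0.2 mL. Compound in phosphate buffer pH 7.2 (PBS + 2% Tween 80 when needed) given ip daily from day 2, seven doses; controls received vehicle. Day 9, after a 6 h fast, mice weighed before and after ascitic fluid removal; the difference is tumor weight. %TWI derived from mean test vs control weight.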

[2] = Antitumor activity against ip dosed mouse EAC implanted in Swiss albino mouse assessed as inhibition of ascitic cell administered daily for 7 days measured on 9th day relative to control; assay type: functional, Ehrlich
How it was run: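 Female Swiss albino mice (18-20 g, 6 per group, test vs vehicle control) given 2×10^6 EAC cells/0.2 mL ip. From day 2, compound in phosphate buffer pH 7.2 (2% Tween 80 in PBS if needed) given ip every 24 h for seven doses. Day 9, after a 6 h fast, ascitic fluid withdrawn and live cells counted by trypan blue and haemocytometer. %TCI derived from mean cells/ml in test vs control.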

SMILES | inhibition (INH) [1] [%] | inhibition (INH) [2] [%]
CC(C)NC(=O)CCC(NS(=O)(=O)c1ccc(Cl)c2ccccc12)C(=O)NC(C)C (configuration not stated) | 24.68 | 75.17
CCNC(=O)CCC(NS(=O)(=O)c1cccc2ccccc12)C(=O)NCC (configuration not stated) | 24.61 | 27.92
CCCCCNC(=O)CCC(NS(=O)(=O)c1cccc2ccccc12)C(=O)NCCCCC (configuration not stated) | 56.62 | 17.64
O=C(CCC(NS(=O)(=O)c1ccc(Br)c2ccccc12)C(=O)NCc1ccccc1)NCc1ccccc1 (configuration not stated) | 8.99 | 23.5
[N-]=[N+]=CC(=O)OC[C@H](N)C(=O)O [AZASERINE] | 100 | 100
CCNC(=O)CCC(NS(=O)(=O)c1ccc(Br)c2ccccc12)C(=O)NCC (configuration not stated) | 24.34 | 16.22
CCCCCNC(=O)CCC(NS(=O)(=O)c1ccc(Br)c2ccccc12)C(=O)NCCCCC (configuration not stated) | 22.81 | 10.42
COc1ccc2ccccc2c1S(=O)(=O)NC(CCC(=O)NC1CCCCC1)C(=O)NC1CCCCC1 (configuration not stated) | 13.52 | 4.34
CC(C)CNC(=O)CCC(NS(=O)(=O)c1cccc2ccccc12)C(=O)NCC(C)C (configuration not stated) | 11.93 | 61.96
CNC(=O)CCC(NS(=O)(=O)c1ccc(Br)c2ccccc12)C(=O)NC (configuration not stated) | 20.58 | 10.62
O=C(CCC(NS(=O)(=O)c1cccc2ccccc12)C(=O)NCc1ccccc1)NCc1ccccc1 (configuration not stated) | 17.04 | 34.46
NC(=O)CCC(NS(=O)(=O)c1cccc2ccccc12)C(N)=O (configuration not stated) | 32.19 | 38.34
CCCNC(=O)CCC(NS(=O)(=O)c1cccc2ccccc12)C(=O)NCCC (configuration not stated) | 16.15 | 14.21
O=C(CCC(NS(=O)(=O)c1ccc(Cl)c2ccccc12)C(=O)NCc1ccccc1)NCc1ccccc1 (configuration not stated) | 22.69 | 22.94
CCCCNC(=O)CCC(NS(=O)(=O)c1cccc2ccccc12)C(=O)NCCCC (configuration not stated) | 14.34 | 16.17
CCCNC(=O)CCC(NS(=O)(=O)c1ccc(Cl)c2ccccc12)C(=O)NCCC (configuration not stated) | 18.73 | 39.33

SMILES | inhibition (INH) [1] [%] | inhibition (INH) [2] [%]
CO[C@@]12[C@H](COC(N)=O)C3=C(C(=O)C(C)=C(N)C3=O)N1C[C@@H]1N[C@@H]12 [MITOMYCIN] | 100 | 100
[N-]=[N+]=CC(=O)CC[C@H](N)C(=O)O [6-DIAZO-5-OXO-L-NORLEUCINE] | 100 | 100
CNC(=O)CCC(NS(=O)(=O)c1cccc2ccccc12)C(=O)NC (configuration not stated) | 27.42 | 69.32
NC(=O)CCC(NS(=O)(=O)c1ccc(Br)c2ccccc12)C(N)=O (configuration not stated) | 36.46 | 58.25
CCNC(=O)CCC(NS(=O)(=O)c1ccc(Cl)c2ccccc12)C(=O)NCC (configuration not stated) | 24.1 | 48.67
CC(C)NC(=O)CCC(NS(=O)(=O)c1cccc2ccccc12)C(=O)NC(C)C (configuration not stated) | 17.74 | 43.96
CCCNC(=O)CCC(NS(=O)(=O)c1ccc(Br)c2ccccc12)C(=O)NCCC (configuration not stated) | 2.96 | 14.86
COc1ccc2ccccc2c1S(=O)(=O)NC(CCC(=O)NCc1ccccc1)C(=O)NCc1ccccc1 (configuration not stated) | 7.57 | 18.78
CCCCNC(=O)CCC(NS(=O)(=O)c1ccc(Cl)c2ccccc12)C(=O)NCCCC (configuration not stated) | 20.71 | 33.1
CC(C)CNC(=O)CCC(NS(=O)(=O)c1ccc(Cl)c2ccccc12)C(=O)NCC(C)C (configuration not stated) | 15.2 | 41.28
O=C(CCC(NS(=O)(=O)c1cccc2ccccc12)C(=O)NC1CCCCC1)NC1CCCCC1 (configuration not stated) | 43.58 | 53.76
NC(=O)CCC(NS(=O)(=O)c1ccc(Cl)c2ccccc12)C(N)=O (configuration not stated) | 55.21 | 48.52
CCCCCCNC(=O)CCC(NS(=O)(=O)c1ccc(Cl)c2ccccc12)C(=O)NCCCCCC (configuration not stated) | 15.95 | 50.51
CNC(=O)CCC(NS(=O)(=O)c1ccc(Cl)c2ccccc12)C(=O)NC (configuration not stated) | 20.57 | 46.52
CCCCCCNC(=O)CCC(NS(=O)(=O)c1c(OC)ccc2ccccc12)C(=O)NCCCCCC (configuration not stated) | 5.19 | 14.79
